Screening data (PubChem)
Pyk2 oligo antag: Pyk2 (human) oligomerization antagonism. Q14289. Q293 cells, Pyk2 FERM NanoBiT luminescence; active compounds read low. z-score (the deposit names both 25 µM and 10 µM). hit rate 0.83% among 99,000;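 active = Z-score of -3 or lower, scaled per plate to the spread of control and sample wells; inactive = z-score above -3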;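 also: negative z-score means lost luminescence so less FERM oligomerization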
Ecoli tolC: growth inhibitors of E. coli BW25113 tolC mutant; OD615; growth inhibition, % at 10 µM (by protocol); hit rate 2.2% among 65,000; AID 573;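 active = growth inhibition at or above a cutoff equal to the mean over every tested compound plus 3 SD, cut at about 60% in these data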;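 also: growth measured after 20 h incubation at 37 °C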
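Test system: E. coli BW25113 ΔtolC::kan bacteria; incubation: 37 °C, 20 h exposure; medium: LB broth supplemented with 50 µg/mL kanamycin; read-out basis: percent growth inhibition; signal: A615 absorbance measurement; compound: 10 µM final, single dose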
Mac1 fbg enh: CD11b/CD18-fibrinogen binding enhancement. AID 1499. hit rate 0.07% among 93,000. activation, % at 10 µM. K562 CD11b/CD18 adhesion to fibrinogen, ATPlite luminescence;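 active = 10 µM primary screen giving 50% or more activity, confirmed by 40% or more on retest at that dose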
E coli WT exp: E. coli BW25113 growth inhibition, expanded screen; growth inhibition, % at 100 µM; hit rate 0.15% among 98,000; OD600 absorbance;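 active = growth inhibition above about 50% at one test dose, limit read from the data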;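 also: growth measured after 20 h incubation at 37 °C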
CD11b adhes inh: blocks human CD11b/CD18 adhesion to fibrinogen | P05107+P11215 | K562 CD11b/CD18 adhesion to fibrinogen, ATPlite luminescence; Mn2+ added to activate the integrin | inhibition, % at 10 µM | hit rate 0.54% among 93,000 | AID 1497;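 active = primary inhibition of 50% or more at 10 µM, then 40% or more on retest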
An asterisk follows results filed as active; · = no result shown. Hits are enriched below; roughly 2.3% of the tested compounds scored in any of these assays.

SMILES	Pyk2 oligo antag	Ecoli tolC	Mac1 fbg enh	E coli WT exp	CD11b adhes inh
O=C(CSc1nnc(-c2ccc(Br)cc2)n1C1CCCCC1)N1CCCC1	-0.48	6	·	-5	·
COc1ccc(Cc2nc(C(=O)Nc3ccc(F)cc3)cs2)cc1	2	·	-6	-9	82*
CCOc1cc(/C=C(/C#N)c2ccc(F)cc2)ccc1OCc1ccc(C(=O)O)o1	-2.5	82*	-1	-10	4
CCCCCC/C(=N/O)c1ccccn1	-1.1	100*	-8	37	4
CC(C)c1ccc(C2NC(=S)NC3=C2C(=O)CC(C)(C)C3)cc1 (stereo unspecified)	·	·	-3	·	-2
CN(CC(CC(=O)Nc1nncs1)c1ccccc1)S(=O)(=O)c1ccc(Br)cc1 (stereo unspecified)	·	·	-3	-13	-10
Cc1ccc(S(=O)(=O)CCc2nnc(NC(=O)COc3cccc(C)c3)s2)cc1	1.2	·	·	-15	·
CCOC(=O)C1=C(c2ccccc2)NC(SC)=C(C#N)C1c1ccco1 (stereo unspecified)	-2.5	43	-3	-12	8
COc1ccc(CN(C(=O)c2cccs2)C(C(=O)NC2CCCCC2)c2ccc3ncccc3c2)cc1 (stereo unspecified)	-3.1*	·	·	-6	·
CCOC(=O)C(NS(=O)(=O)c1ccccc1)(C(F)(F)F)P(=O)(OCC(C)C)OCC(C)C (stereo unspecified)	0.05	·	1	9	-18
CCCCN(Cc1cc2ccccc2[nH]c1=O)C(=O)c1ccccn1	0.31	·	-3	-1	-9
Oc1c(CN2CCN(c3ccccn3)CC2)cc(Cl)c2cccnc12	1.1	98*	2	54*	-29
COc1ccc(-c2noc(CCCc3ccccc3)n2)cc1OC	-1.7	62*	·	-3	·
CSc1ccc(-c2cc(=O)c3ccccc3o2)cc1	-0.76	61*	4	-12	-35
Nc1nnc(SCC(=O)NC23CC4CC(CC(C4)C2)C3)s1	0.53	·	0	1	0
CC(=O)N(C)c1nnc(-c2ccccn2)s1	-0.21	·	·	·	·
Cc1cc(N2CCN(c3ccccc3)CC2)nc(-c2ccccc2)n1	-0.38	77*	2	-25	13
Cc1ccc(CCC2C3=C(CCCC3=O)OC3=C2C(=O)CCC3)cc1	-1	·	-2	3	9
COC(=O)c1[nH]c2ccc(C)cc2c1NS(=O)(=O)c1ccc(F)c(C)c1	-0.43	96*	8	3	-3
O=C(COc1ccc(Cl)cc1)Nc1nnc(-c2ccc3c(c2)CCCC3)o1	·	100*	16	-8	21
CCOc1ccc(C2OC34CCCCC3C(C#N)(C#N)C2(C#N)C(=N)O4)cc1OC (stereo unspecified)	0	·	5	-4	16
CN1CCN(C(=O)c2ccc(CSc3ccc(Cl)cc3)cc2)CC1	·	·	-2	·	76*
COc1ccc(OC)c(NC(=O)C(CC(=O)O)NCc2ccco2)c1 (stereo unspecified)	-0.41	-15	·	3	·
COc1ccc(CCN2C(=O)c3[nH]nc(-c4ccccc4O)c3C2c2cccc(Cl)c2)cc1 (stereo unspecified)	-3.5*	·	-2	-6	3
CCOC(=O)c1sc(NC(=O)CSc2n[nH]c(-c3ccccc3)n2)c(C#N)c1C	-2.6	100*	-15	-11	96
SMILES	Pyk2 oligo antag	Ecoli tolC	Mac1 fbg enh	E coli WT exp	CD11b adhes inh
CCN(CC)S(=O)(=O)c1ccc2c(c1)nc(CCC(=O)Nc1ccccc1Cc1ccccc1)n2CC	-0.63	·	0	-5	-2
CCc1c(C)c(C#N)c2nc3ccccc3n2c1Cl	·	·	0	·	0
CN(C)c1ccc(C(=O)Nc2nnc(-c3ccc(Cl)cc3)o2)cc1	·	47	43	-18	-4
Cc1ccc(C)c(Cn2c(CN(C)Cc3ccccc3)nc3c2c(=O)n(C)c(=O)n3C)c1	·	81*	2	-6	5
NC(=O)C1(N2CCCCC2)CCN(S(=O)(=O)c2cc(Cl)ccc2Cl)CC1	·	7	-2	-2	-5
Cc1ccc(Cl)cc1N1CCN(C(=O)CCS(=O)(=O)c2cccc3nonc23)CC1	·	61*	3	·	12
O=C(Cn1cnc2ccc(Cl)cc2c1=O)c1cccs1	-0.65	·	·	3	·
Cn1c(/C=C/c2ccc([N+](=O)[O-])o2)nc2ccccc2c1=O	-0.02	·	-3	65*	7
COc1ccc(C2c3c(-c4ccccc4O)n[nH]c3C(=O)N2CCc2ccc(OC)c(OC)c2)cc1 (stereo unspecified)	-3.5*	59	10	-11	9
CCOC(=O)c1c(C)n(-c2ccc(OC)cc2)c2c(C/C(C)=N/O)c(Br)c(OC)c(O)c12	-0.26	·	8	-6	2
N#C/C(=C\c1ccc(Oc2ccc(C(F)(F)F)cc2[N+](=O)[O-])cc1)c1nc2ccccc2[nH]1	0.36	·	82*	-4	3
CCC(C)N(NC(C)=O)c1nc(Cl)nc(NC(C)(C)C)n1 (stereo unspecified)	-0.47	·	-3	-2	-5
C[N+](C)(CC#Cc1ccccc1)CC(=O)c1ccc(Cl)cc1	-0.47	·	·	·	·
